From ChEMBL document CHEMBL1145627, “E-ring-modified 7-oxyiminomethyl camptothecins: Synthesis and preliminary in vitro and in vivo biological evaluation” (Bioorg Med Chem Lett, 2008)

Key:
Mus musculus [1] = assay: Toxicity in human MKN28 cells xenografted athymic mouse assessed as survival at 12 mg/kg, po administered in q4dx4 schedule; assay type: organism-based, MKN-28; parameters: dose 12 mg/kg, route oral; details: in vivo
Procedure, shortened: (§1)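 Mice carried subcutaneous human tumor xenografts (CoBa, MKN-28 or Panc-1). They were dosed orally on an intermittent q4dx4 schedule, which was also used to set the maximum tolerated dose. Toxicity was scored as lethal toxicity, given as dead/treated mice. Drug-induced % body weight loss was also recorded.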

Mus musculus [2] = assay: Toxicity in human Panc1 cells xenografted athymic mouse assessed as survival at 14 mg/kg, po administered in q4dx4 schedule; assay type: organism-based, PANC-1; parameters: dose 14 mg/kg, route oral; details: in vivo; procedure, shortened: as §1
Mus musculus [3] = assay: Toxicity in human Panc1 cells xenografted athymic mouse assessed as loss of body weight at 14 mg/kg, po administered in q4dx4 schedule; assay type: organism-based, PANC-1; parameters: dose 14 mg/kg, route oral; details: in vivo
MKN-28 [4] = assay: Antitumor activity against human MKN28 cells xenografted athymic mouse assessed as inhibition of tumor volume at 12 mg/kg, po administered in q4dx4 schedule; assay type: functional
Procedure, shortened: (§2)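 Oral dosing on an intermittent q4dx4 schedule in mice bearing MKN-28 gastric carcinoma xenografts. Tumor volume inhibition % is relative to controls. Body weight loss % is the loss induced by drug treatment.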

Mus musculus [5] = assay: Toxicity in human MKN28 cells xenografted athymic mouse assessed as survival at 3 mg/kg, po administered in q4dx4 schedule; assay type: organism-based, MKN-28; parameters: dose 3 mg/kg, route oral; details: in vivo; procedure, shortened: as §1
[6] = Toxicity in po dosed human MKN28 cells xenografted athymic mouse administered in q4dx4 schedule; assay type: organism-based, MKN-28; details: in vivo
Mus musculus [7] = assay: Toxicity in human CoBa cells xenografted athymic mouse assessed as loss of body weight at 15 mg/kg, po administered in q4dx4 schedule; assay type: organism-based; parameters: dose 15 mg/kg, route oral; details: in vivo
Procedure, shortened: (§3)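 Mice bearing subcutaneous CoBa colon carcinoma were treated on a q4dx4 schedule, orally or, for CPT11, at 50 mg/kg. Body weight loss % is the loss induced by drug treatment.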

Mus musculus [8] = assay: Toxicity in human CoBa cells xenografted athymic mouse assessed as loss of body weight at 20 mg/kg, po administered in q4dx4 schedule; assay type: organism-based; parameters: dose 20 mg/kg, route oral; details: in vivo; procedure, shortened: as §3
Mus musculus [9] = assay: Toxicity in human Panc1 cells xenografted athymic mouse assessed as loss of body weight at 15 mg/kg, po administered in q4dx4 schedule; assay type: organism-based, PANC-1; parameters: dose 15 mg/kg, route oral; details: in vivo
MKN-28 [10] = assay: Antitumor activity against human MKN28 cells xenografted athymic mouse assessed as inhibition of tumor volume at 6 mg/kg, po administered in q4dx4 schedule; assay type: functional; procedure, shortened: as §2
Mus musculus [11] = assay: Toxicity in human MKN28 cells xenografted athymic mouse assessed as loss of body weight at 6 mg/kg, po administered in q4dx4 schedule; assay type: organism-based, MKN-28; parameters: dose 6 mg/kg, route oral; details: in vivo; procedure, shortened: as §2
HT-29 [12] = assay: Antiproliferative activity against BCRP overexpressing mitoxantrone-resistant human HT29 cells after 1 hr of drug exposure measured after 72 hrs; assay type: functional, cell-based
Procedure, shortened: (§4)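 Growth inhibition after 1-h drug exposure; IC50 is the concentration giving 50% reduction of cell growth versus untreated controls. Values are means ± SD from at least three experiments.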

Mus musculus [13] = assay: Toxicity in human MKN28 cells xenografted athymic mouse assessed as survival at 6 mg/kg, po administered in q4dx4 schedule; assay type: organism-based, MKN-28; parameters: dose 6 mg/kg, route oral; details: in vivo; procedure, shortened: as §1
HT-29 [14] = assay: Resistant index, ratio of IC50 for BCRP overexpressing mitoxantrone-resistant human HT29 cells to IC50 for human HT29 cells; assay type: functional
Procedure, shortened: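 Resistance index in HT29/mit, the BCRP-overexpressing subline. IC50 values come from the 1-h exposure growth inhibition assay, as 50% growth reduction versus untreated controls.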

PANC-1 [15] = assay: Antitumor activity against human Panc1 cells xenografted athymic mouse assessed as inhibition of tumor volume at 15 mg/kg, po administered in q4dx4 schedule; assay type: functional
Procedure, shortened: (§5)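 Human tumor xenografts (CoBa colon, MKN-28 gastric, Panc-1 pancreatic) grown subcutaneously in mice. Drug given orally on an intermittent q4dx4 schedule. Read-out is % tumor volume inhibition in treated versus control mice. Complete responses were scored as tumor disappearance lasting at least ten days.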

Mus musculus [16] = assay: Toxicity in human CoBa cells xenografted athymic mouse assessed as survival at 15 mg/kg, po administered in q4dx4 schedule; assay type: organism-based; parameters: dose 15 mg/kg, route oral; details: in vivo; procedure, shortened: as §1
MKN-28 [17] = assay: Antitumor activity against human MKN28 cells xenografted athymic mouse assessed as inhibition of tumor volume at 3 mg/kg, po administered in q4dx4 schedule; assay type: functional; procedure, shortened: as §2
[18] = Antitumor activity against human CoBa cells xenografted athymic mouse assessed as inhibition of tumor volume at 15 mg/kg, po administered in q4dx4 schedule; assay type: functional; procedure, shortened: as §5
PANC-1 [19] = assay: Antitumor activity against human Panc1 cells xenografted athymic mouse assessed as inhibition of tumor volume at 14 mg/kg, po administered in q4dx4 schedule; assay type: functional; procedure, shortened: as §5
Mus musculus [20] = assay: Toxicity in human MKN28 cells xenografted athymic mouse assessed as loss of body weight at 12 mg/kg, po administered in q4dx4 schedule; assay type: organism-based, MKN-28; parameters: dose 12 mg/kg, route oral; details: in vivo; procedure, shortened: as §2
NCI-H460 [21] = assay: Antiproliferative activity against human H460 cells after 1 hr of drug exposure measured after 72 hrs; assay type: functional, cell-based; procedure, shortened: as §4
Mus musculus [22] = assay: Toxicity in human MKN28 cells xenografted athymic mouse assessed as loss of body weight at 3 mg/kg, po administered in q4dx4 schedule; assay type: organism-based, MKN-28; parameters: dose 3 mg/kg, route oral; details: in vivo; procedure, shortened: as §2
HT-29 [23] = assay: Antiproliferative activity against human HT29 cells after 1 hr of drug exposure measured after 72 hrs; assay type: functional, cell-based; procedure, shortened: as §4
[24] = Antitumor activity against human CoBa cells xenografted in athymic mouse assessed as inhibition of tumor volume at 2 mg/kg, po administered in q4dx4 schedule; assay type: functional; procedure, shortened: as §5
NCI-H460 [25] = assay: Antiproliferative activity against human H460 cells after 2 hrs of drug exposure measured after 72 hrs; assay type: functional, cell-based
Procedure, shortened: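 Growth inhibition with IC50 taken after 2-h drug exposure, as the concentration giving 50% reduction of cell growth versus untreated controls.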

Mus musculus [26] = assay: Toxicity in human CoBa cells xenografted athymic mouse assessed as survival at 2 mg/kg, po administered in q4dx4 schedule; assay type: organism-based; parameters: dose 2 mg/kg, route oral; details: in vivo; procedure, shortened: as §1
Mus musculus [27] = assay: Toxicity in human CoBa cells xenografted athymic mouse assessed as loss of body weight at 2 mg/kg, po administered in q4dx4 schedule; assay type: organism-based; parameters: dose 2 mg/kg, route oral; details: in vivo; procedure, shortened: as §3

CCC1(O)CC(=O)OCc2c1cc1n(c2=O)Cc2c-1nc1ccccc1c2/C=N/OC(C)(C)C (racemic)
Activity (Mus musculus [1]): Non-toxic | Activity (Mus musculus [2]): Non-toxic | Activity (Mus musculus [3]): 5% | inhibition in vivo at 12 mg/kg (MKN-28 [4]): 81% | Activity (Mus musculus [5]): Non-toxic | MTD [6]: 12 mg/kg | Activity (Mus musculus [7]): 21% | Activity (Mus musculus [8]): 18% | Activity (Mus musculus [9]): 16% | inhibition in vivo at 6 mg/kg (MKN-28 [10]): 47% | Activity (Mus musculus [11]): 0% | IC50 (HT-29 [12]): 560 nM | Activity (Mus musculus [13]): Non-toxic | Ratio IC50 (HT-29 [14]): 14 | LCK (PANC-1 [15]): 1.6 | Activity (Mus musculus [16]): Non-toxic | inhibition in vivo at 3 mg/kg (MKN-28 [17]): 71% | LCK [18]: 1.3 | inhibition in vivo at 15 mg/kg ([18]; Homo sapiens, CoBa): 95% | LCK (PANC-1 [19]): 1.4 | inhibition in vivo at 14 mg/kg (PANC-1 [19]; Mus musculus, PANC-1): 99% | Activity (Mus musculus [20]): 2% | IC50 (NCI-H460 [21]): 36.8 nM | Activity (Mus musculus [22]): 0% | IC50 (HT-29 [23]): 41 nM

CCc1c2c(nc3ccc(O)cc13)-c1cc3c(c(=O)n1C2)COC(=O)[C@]3(O)CC [7-ETHYL-10-HYDROXYCAMPTOTHECIN]
IC50 (HT-29 [12]): 11500 nM | Ratio IC50 (HT-29 [14]): 17 | IC50 (NCI-H460 [21]): 220 nM | IC50 (HT-29 [23]): 670 nM

CC[C@@]1(O)C(=O)OCc2c1cc1n(c2=O)Cc2cc3ccccc3nc2-1 [CAMPTOTHECIN]
IC50 (HT-29 [12]): 8810 nM | Ratio IC50 (HT-29 [14]): 2.8 | IC50 (NCI-H460 [21]): 180 nM | IC50 (HT-29 [23]): 3160 nM

CC[C@@]1(O)C(=O)OCc2c1cc1n(c2=O)Cc2c-1nc1ccccc1c2/C=N/OC(C)(C)C [GIMATECAN]
LCK [24]: 1.1 | inhibition in vivo at 2 mg/kg ([24]; Homo sapiens, CoBa): 90% | IC50 (HT-29 [12]): 70 nM | Ratio IC50 (HT-29 [14]): 1.2 | IC50 (NCI-H460 [25]): 15 nM | Activity (Mus musculus [26]): Non-toxic | Activity (Mus musculus [27]): 18% | IC50 (NCI-H460 [21]): 20 nM | IC50 (HT-29 [23]): 56 nM

CC[C@@]1(O)CC(=O)OCc2c1cc1n(c2=O)Cc2cc3ccccc3nc2-1 [HOMOCAMPTOTHECIN]
IC50 (HT-29 [12]): 8550 nM | Ratio IC50 (HT-29 [14]): 19 | IC50 (NCI-H460 [21]): 49.6 nM | IC50 (HT-29 [23]): 440 nM

CC[C@@]1(O)C(=O)OCc2c1cc1n(c2=O)Cc2cc3c(CN(C)C)c(O)ccc3nc2-1 [TOPOTECAN]
IC50 (HT-29 [12]): 46300 nM | Ratio IC50 (HT-29 [14]): 34 | IC50 (HT-29 [23]): 1350 nM
